Test results reported in ChEMBL document CHEMBL5506013, “Mitochondria-Selective Dicationic Small-Molecule Ligand Targeting G-Quadruplex Structures for Human Colorectal Cancer Therapy” (J Med Chem, 2024).
Calls of active or inactive are those of the source. The calls are words filed in the database; no cut-off is given here.

Tests used:
Quadruplex DNA [1] = assay: Binding affinity to mito 78 G4 DNA (unknown origin) assessed as dissociation constant measured upto 450 secs by surface plasmon resonance assay; type: nucleic-acid assay
HCT-116 [2] = assay: Antiproliferative activity against human HCT-116 cells measured after 48 hrs by MTT assay; type: functional, cell-based; settings: HCT-116, 48 h
Procedure, shortened: (§1)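 Cells exposed to the ligands for 48 h. Viability was read by MTT, and the IC50 was derived from the response.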

[3] = Antiproliferative activity against human HFF-1 cells measured after 48 hrs by MTT assay; type: toxicity, cell-based; settings: HFF-1 cells; procedure, shortened: as §1
Quadruplex DNA [4] = assay: Binding affinity to mito 29 G4 DNA (unknown origin) assessed as dissociation constant measured upto 150 secs by isothermal titration calorimetry assay; type: nucleic-acid assay; settings: time <= 150.0 sec
Quadruplex DNA [5] = assay: Binding affinity to mito 0.5-16 G4 DNA (unknown origin) assessed as dissociation constant measured upto 150 secs by isothermal titration calorimetry assay; type: nucleic-acid assay
[6] = Drug localization in endoplasmic reticulum of living human HCT-116 cells assessed as colocalization at 4 uM incubated for 1 hr by ER-tracker blue staining based analysis; type: ADME, subcellular; settings: hct-116, 1 h
Procedure, shortened: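 Live HCT116 cells co-stained with ligand and ER-Tracker Blue. Colocalization assessed by confocal imaging.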

HCT-116 [7] = assay: Downregulation of ND1 gene expression in human HCT-116 cells at 0 to 4 uM measured after 48 hrs by q-PCR analysis; type: functional, cell-based; settings: dose 0-4 µM
HCT-116 [8] = assay: Downregulation of ND1 mRNA level in human HCT-116 cells at 0 to 4 uM measured after 48 hrs by qRT-PCR analysis; type: functional, cell-based; settings: dose 0-4 µM
HCT-116 [9] = assay: Downregulation of ND4 mRNA level in human HCT-116 cells at 0 to 4 uM measured after 48 hrs by qRT-PCR analysis; type: functional, cell-based; settings: dose 0-4 µM
HCT-116 [10] = assay: Induction of DNA damage in human HCT-116 assessed as increase in gammaH2AX level at upto 4 uM incubated for 72 hrs in presence of MitoTEMPOL by Western blot analysis; type: functional, cell-based
Quadruplex DNA [11] = assay: Binding affinity to mito 29 G4 DNA (unknown origin) assessed as increase in fluorescence intensity by fluorescence spectrophotometric analysis; type: nucleic-acid assay
Procedure, shortened: (§2)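 Oligonucleotides were pre-annealed at 95 °C for 10 min, then cooled slowly. Ligand (5 uM) was mixed with 20 uM DNA in buffer. Emission was collected over 550–800 nm, and enhancement was taken at 650 nm as F/F0.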

DNA = assay: Binding affinity to SS19 DNA (non-G4 DNA) (unknown origin) assessed as increase in fluorescence intensity by fluorescence spectrophotometric analysis; type: nucleic-acid assay; procedure, shortened: as §2
Quadruplex DNA [12] = assay: Binding affinity to Mito 0.5-16 G4 DNA (unknown origin) assessed as increase in CD signal at 5 uM at 290 nM by circular dichroism spectroscopic analysis; type: nucleic-acid assay
Quadruplex DNA [13] = assay: Binding affinity to Mito 0.5-15 G4 DNA (unknown origin) assessed as change in melting temperature at 5 uM by circular dichroism spectroscopic analysis; type: nucleic-acid assay
[14] = Drug localization in mitochondria of human HCT-116 cells at upto 4 uM incubated for 1 hrs by mito-tracker deep red staining based live cell imaging analysis; type: ADME; settings: hct-116, 1 h
[15] = Drug localization in human HCT-116 cells by measuring red foci at 4 uM incubated for 1 hr in presence of RNA by hoechst33342 staining based analysis; type: ADME, cell-based; settings: hct-116, 1 h
Procedure, shortened: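 Live HCT116 cells loaded with ligand 4 uM for 1 h and Hoechst33342 1 uM for 30 min, then fixed. Fixed cells digested with 200 units DNase I or RNase A for 3 h. Red foci imaged by confocal microscopy in 100 cells. Mean ± SEM, t test.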

[16] = Drug localization in human HCT-116 cells by measuring red foci at 4 uM incubated for 1 hr in presence of DMOG by hoechst33342 staining based analysis; type: ADME, cell-based; settings: hct-116, 1 h
Procedure, shortened: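 Pretreatment of live HCT116 cells: FCCP 1 uM for 20 min, cyclosporin A 1 uM for 24 h, DMOG 100 uM for 24 h, or MitoPDS at several concentrations for 3 h (applied after dye loading). Cells loaded with ligand 4 uM (excitation 488 nm) for 1 h and Hoechst33342 1 uM for 30 min. Red foci counted by confocal imaging in 100 cells. Mean ± SEM, t test.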

HCT-116 [17] = assay: Downregulation of lamin B1 level in human HCT-116 cells measured after 72 hrs by immunofluorescence analysis; type: functional, cell-based; settings: dose <= 4.0 µM
Procedure, shortened: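 HCT116 cells treated with ligand at 0-4 uM for 72 h. Lamin B1 and Ki67 imaged by immunofluorescence (excitation 635 nm), or lamin B1 probed on Western blot with β-actin as loading control.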

HCT-116 [18] = assay: Upregulation of p16 level in human HCT-116 cells at upto 4 uM measured after 72 hrs by Western blot analysis; type: functional, cell-based
Procedure, shortened: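 HCT116 cells treated with ligand at 0-4 uM for 72 h. Lysates immunoblotted for Lamin B1, p53, p21, p16, gamma-H2A.x, caspase-3 and cleaved caspase-3, with beta-actin as loading control.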

HCT-116 [19] = assay: Inhibition of cell proliferation in human HCT-116 cells at upto 4 uM measured after 7 days by colony formation assay; type: functional, cell-based; settings: time 7.0 day
Procedure, shortened: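 Colony formation: HCT116 cells treated for 7 days at 0, 1, 2 or 4 uM, colonies counted and quantified; mean ± SD.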

HCT-116 [20] = assay: Antitumor activity against human HCT-116 cells xenografted in Balb/c nude mouse model assessed as inhibition of tumor cell proliferation at 5 mg/kg, iv administered every two days for 16 days by Ki67 staining based analysis; type: functional, organism-based; settings: time 16.0 day
Procedure, shortened: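 Tumours came from HCT116-xenografted male Balb/c nude mice given 5 mg/kg i.v. every two days, or PBS, for 16 days. Tumour tissue sections were stained by TUNEL for apoptosis and by Ki67 immunofluorescence for proliferation, then compared with the control group.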

[21] = Toxicity in BALB/c nude mouse assessed as change in white blood cell count at 5 mg/kg, iv administered every two days for 16 days; type: organism-based; settings: in vivo, 384 h, time 16 day
Procedure, shortened: (§3)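 HCT116 xenograft-bearing male Balb/c nude mice (6/group) dosed iv at 5 mg/kg every two days or with PBS. Whole blood collected at sacrifice on day 16 for hematology parameters.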

[22] = Toxicity in BALB/c nude mouse assessed as change in lymphocyte count at 5 mg/kg, iv administered every two days for 16 days; type: organism-based; settings: in vivo, 384 h, time 16 day; procedure, shortened: as §3
[23] = Toxicity in BALB/c nude mouse assessed as effect on heart at 5 mg/kg, iv measured after 16 hrs post injection by H and E staining based analysis; type: organism-based; settings: in vivo
[24] = Drug localization in human HCT-116 cells transfected with Cy5-mito 78 G4 DNA at 4 uM incubated for 1 hr by hoechst33342 staining based analysis; type: ADME, cell-based; settings: hct-116, 1 h
Procedure, shortened: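 HCT116 cells transfected with Cy5-coupled mtDNA for 24 h, then given ligand 4 uM for 1 h and Hoechst33342 1 uM for 30 min. Single-plane confocal imaging of living cells, ligand excited at 488 nm, Cy5 at 635 nm. Colocalization expressed as r.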

HCT-116 [25] = assay: Induction of cell senescence in human HCT-116 cells assessed by increase SA-beta-Gal positive cells at upto 4 uM measured after 72 hrs by SA-bet-gal assay

**Q.** What does the source list for `C(=C\c1ccc2ccccc2[n+]1CCCCCCCC[n+]1c(/C=C/c2ccc(N3CCCCC3)cc2)ccc2ccccc21)/c1ccc(N2CCCCC2)cc1.[I-].[I-]`?
**A.** Kd (Quadruplex DNA [1]): 40 nM; IC50 (HCT-116 [2]): 3400 nM; IC50 at 48 h [3]: 32700 nM; Activity (Quadruplex DNA [4]): inactive; Kd (Quadruplex DNA [5]): 60 nM; Drug uptake [6]: Not Active; Activity (HCT-116 [7]): Active; Activity (HCT-116 [8]): Active; Activity (HCT-116 [9]): Active; Activity (HCT-116 [10]): inactive; Activity (Quadruplex DNA [11]): Active; Activity (DNA): inactive; Activity (Quadruplex DNA [12]): Active; ΔTm (Quadruplex DNA [13]): 3.6 °C; Drug uptake [14]: Active; Drug uptake [15]: Active; Drug uptake [16]: Not Active; Activity (HCT-116 [17]): Dose-Dependent Effect; Activity (HCT-116 [18]): Active; inhibition (HCT-116 [19]): Active; Activity (HCT-116 [20]): Active; Activity [21]: Non-Toxic; Activity [22]: Non-Toxic; Activity [23]: Non-Toxic; Drug uptake [24]: Active; Activity (HCT-116 [25]): Active
